Source: publication PMC3288537 (ACS Chemical Biology, 2011)
Where “and” joins values, the source holds several entries; their conditions need not be identical. Equal values may be shown once.

Assays:
SHP2 = target: T1, SHP2 (Homo sapiens, UniProt Q06124); assay: Dose-response OMFP phosphatase assay, SHP2; type: biochemical; settings: read-out: IC50 SHP2; OMFP substrate
T1 sequence (Q06124 1-593): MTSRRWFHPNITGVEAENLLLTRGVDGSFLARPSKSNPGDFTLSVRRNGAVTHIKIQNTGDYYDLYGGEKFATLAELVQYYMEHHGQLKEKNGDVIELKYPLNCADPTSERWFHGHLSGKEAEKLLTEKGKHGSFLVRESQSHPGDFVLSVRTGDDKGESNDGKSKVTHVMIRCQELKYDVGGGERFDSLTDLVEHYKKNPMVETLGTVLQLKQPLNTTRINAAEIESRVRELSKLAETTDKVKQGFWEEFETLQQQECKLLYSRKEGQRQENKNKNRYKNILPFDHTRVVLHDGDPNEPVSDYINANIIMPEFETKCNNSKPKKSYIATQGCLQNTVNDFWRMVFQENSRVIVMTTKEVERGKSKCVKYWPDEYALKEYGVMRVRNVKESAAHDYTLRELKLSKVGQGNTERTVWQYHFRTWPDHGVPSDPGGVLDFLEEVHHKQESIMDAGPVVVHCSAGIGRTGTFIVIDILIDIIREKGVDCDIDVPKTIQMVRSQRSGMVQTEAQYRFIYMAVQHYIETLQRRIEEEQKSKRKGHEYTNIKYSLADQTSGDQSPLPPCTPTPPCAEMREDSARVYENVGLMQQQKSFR
Summary of the method: (§1)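 Ten-point 2-fold dilution series of test compound prepared in DMSO. Fluorescence (ex 485/em 528 nm) read in kinetic mode over 10 min; progress-curve slopes taken as activity. IC50 by nonlinear regression (sigmoidal, variable slope).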

PTP1B = target: T2, PTP1B (Homo sapiens, UniProt P18031); assay: Dose-response OMFP phosphatase assay, PTP1B; type: biochemical; settings: read-out: IC50 PTP1B; OMFP substrate
T2 sequence (P18031 1-435): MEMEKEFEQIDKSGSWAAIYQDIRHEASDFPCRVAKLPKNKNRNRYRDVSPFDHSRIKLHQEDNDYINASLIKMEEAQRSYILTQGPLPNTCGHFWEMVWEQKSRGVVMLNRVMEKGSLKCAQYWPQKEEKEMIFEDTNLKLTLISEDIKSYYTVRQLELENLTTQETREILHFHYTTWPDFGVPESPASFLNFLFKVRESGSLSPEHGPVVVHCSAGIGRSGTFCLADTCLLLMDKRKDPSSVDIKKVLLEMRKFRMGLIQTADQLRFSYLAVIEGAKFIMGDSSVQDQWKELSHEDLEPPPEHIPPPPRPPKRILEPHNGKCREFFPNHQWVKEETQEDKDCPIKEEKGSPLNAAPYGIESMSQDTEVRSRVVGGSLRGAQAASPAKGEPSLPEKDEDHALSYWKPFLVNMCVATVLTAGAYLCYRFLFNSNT

SHP1 = SHP1 (Homo sapiens, UniProt P29350); assay: Dose-response OMFP phosphatase assay, SHP1; type: biochemical; settings: read-out: IC50 SHP1; OMFP substrate
SHP1, sequence (P29350 whole entry): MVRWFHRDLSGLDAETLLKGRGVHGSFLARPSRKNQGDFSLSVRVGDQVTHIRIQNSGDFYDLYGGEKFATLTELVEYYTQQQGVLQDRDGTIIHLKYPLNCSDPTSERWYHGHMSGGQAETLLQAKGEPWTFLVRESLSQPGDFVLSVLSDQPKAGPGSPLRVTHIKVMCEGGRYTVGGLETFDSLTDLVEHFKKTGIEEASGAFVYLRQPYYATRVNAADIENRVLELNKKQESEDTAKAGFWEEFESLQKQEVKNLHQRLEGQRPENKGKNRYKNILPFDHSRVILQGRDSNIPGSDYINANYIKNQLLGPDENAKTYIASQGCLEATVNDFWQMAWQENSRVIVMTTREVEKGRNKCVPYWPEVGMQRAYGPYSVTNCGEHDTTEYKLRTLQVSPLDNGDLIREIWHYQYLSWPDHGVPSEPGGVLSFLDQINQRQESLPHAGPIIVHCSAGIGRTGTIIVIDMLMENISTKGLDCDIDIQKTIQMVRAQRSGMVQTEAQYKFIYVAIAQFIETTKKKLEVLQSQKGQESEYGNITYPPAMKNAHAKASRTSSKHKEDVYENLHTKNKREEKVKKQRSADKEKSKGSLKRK
Summary of the method: as §1

LAR = LAR (Homo sapiens, UniProt P10586); assay: Dose-response OMFP phosphatase assay, LAR; type: biochemical; settings: read-out: IC50 LAR; OMFP substrate
LAR, sequence (P10586 30-1907, species assumed): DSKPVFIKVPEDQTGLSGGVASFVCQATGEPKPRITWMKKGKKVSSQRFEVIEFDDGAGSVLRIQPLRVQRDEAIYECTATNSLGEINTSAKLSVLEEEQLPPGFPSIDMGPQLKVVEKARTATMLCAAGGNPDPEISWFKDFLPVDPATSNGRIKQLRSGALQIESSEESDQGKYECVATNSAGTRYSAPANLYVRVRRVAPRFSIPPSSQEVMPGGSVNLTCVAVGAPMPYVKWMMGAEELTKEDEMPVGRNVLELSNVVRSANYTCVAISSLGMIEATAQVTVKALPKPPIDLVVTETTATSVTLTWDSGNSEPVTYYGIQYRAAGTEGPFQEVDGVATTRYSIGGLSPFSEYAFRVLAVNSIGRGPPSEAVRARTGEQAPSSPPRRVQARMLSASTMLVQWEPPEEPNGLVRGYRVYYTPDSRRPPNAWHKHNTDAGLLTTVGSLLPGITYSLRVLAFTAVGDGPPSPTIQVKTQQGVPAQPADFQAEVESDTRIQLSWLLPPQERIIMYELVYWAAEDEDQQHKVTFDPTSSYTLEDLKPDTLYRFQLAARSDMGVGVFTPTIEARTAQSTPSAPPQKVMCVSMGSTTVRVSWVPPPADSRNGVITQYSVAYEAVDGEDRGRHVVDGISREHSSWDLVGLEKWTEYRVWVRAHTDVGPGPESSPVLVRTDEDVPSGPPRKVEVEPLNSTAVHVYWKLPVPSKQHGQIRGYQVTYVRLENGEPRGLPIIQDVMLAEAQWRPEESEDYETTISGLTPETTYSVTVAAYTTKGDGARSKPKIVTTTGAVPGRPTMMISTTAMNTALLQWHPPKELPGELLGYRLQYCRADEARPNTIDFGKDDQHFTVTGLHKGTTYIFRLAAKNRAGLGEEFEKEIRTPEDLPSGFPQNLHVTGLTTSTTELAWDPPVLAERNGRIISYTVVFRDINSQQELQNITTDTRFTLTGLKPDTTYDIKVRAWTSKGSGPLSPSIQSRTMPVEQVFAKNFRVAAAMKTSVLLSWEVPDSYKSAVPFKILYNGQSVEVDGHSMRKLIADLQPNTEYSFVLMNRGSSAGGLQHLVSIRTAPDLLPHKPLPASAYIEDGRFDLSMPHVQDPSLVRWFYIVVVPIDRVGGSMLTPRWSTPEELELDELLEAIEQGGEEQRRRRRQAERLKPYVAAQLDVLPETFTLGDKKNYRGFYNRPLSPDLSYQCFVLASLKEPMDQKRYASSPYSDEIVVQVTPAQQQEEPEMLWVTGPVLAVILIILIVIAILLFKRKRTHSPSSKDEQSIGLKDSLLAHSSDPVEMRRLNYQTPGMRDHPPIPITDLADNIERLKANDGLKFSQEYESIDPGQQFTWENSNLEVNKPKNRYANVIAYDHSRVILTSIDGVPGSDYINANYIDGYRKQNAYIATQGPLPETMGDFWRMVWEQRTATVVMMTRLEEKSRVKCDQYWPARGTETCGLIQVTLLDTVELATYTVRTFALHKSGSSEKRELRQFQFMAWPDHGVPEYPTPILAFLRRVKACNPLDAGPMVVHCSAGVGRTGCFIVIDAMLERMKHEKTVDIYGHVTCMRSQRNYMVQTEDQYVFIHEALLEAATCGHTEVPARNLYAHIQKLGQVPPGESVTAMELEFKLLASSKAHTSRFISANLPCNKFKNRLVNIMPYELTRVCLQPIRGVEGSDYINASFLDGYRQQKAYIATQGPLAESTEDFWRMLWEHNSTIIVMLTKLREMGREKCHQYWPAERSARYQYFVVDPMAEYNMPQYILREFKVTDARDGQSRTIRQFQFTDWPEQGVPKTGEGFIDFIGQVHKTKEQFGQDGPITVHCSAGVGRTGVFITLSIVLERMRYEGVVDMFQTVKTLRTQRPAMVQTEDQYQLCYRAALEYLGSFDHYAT
Summary of the method: as §1

HePTP = target: T3, HePTP (Homo sapiens, UniProt P35236); assay: Michaelis-Menten kinetic studies with OMFP; type: biochemical; settings: various inhibitor and substrate concentrations
T3 sequence (P35236 1-360): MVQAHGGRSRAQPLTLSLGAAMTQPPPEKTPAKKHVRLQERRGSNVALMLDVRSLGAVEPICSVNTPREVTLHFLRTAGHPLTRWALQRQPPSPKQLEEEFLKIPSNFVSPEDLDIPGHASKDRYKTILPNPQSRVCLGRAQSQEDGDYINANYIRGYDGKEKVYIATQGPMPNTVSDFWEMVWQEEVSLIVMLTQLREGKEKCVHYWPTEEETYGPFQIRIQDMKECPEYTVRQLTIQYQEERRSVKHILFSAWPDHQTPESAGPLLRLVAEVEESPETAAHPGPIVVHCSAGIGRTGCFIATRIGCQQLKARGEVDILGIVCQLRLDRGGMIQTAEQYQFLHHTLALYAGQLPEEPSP
Summary of the method: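 Started by adding OMFP at 0–400 μM. Initial rates read by fluorescence (ex 485/em 528 nm), corrected with no-enzyme controls. Eadie-Hofstee plots drawn; competing models compared by AICc.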

[1] = Serum concentration in mice after i.p. injection; type: in vivo; settings: i.p. 3 mg/kg
Summary of the method: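 Mice dosed i.p. at 3 mg/kg with test compound. Blood serum collected 5, 20, 60 and 120 min after injection for measurement of compound concentration.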

## O=C(O)c1ccccc1-c1ccc(/C=c2\sc3nc4cc(Br)cnc4n3c2=O)o1 [Compound 1]
SHP2
  IC50: 1100 nM
PTP1B
  IC50: 1700 nM
SHP1
  IC50: 2500 nM
LAR
  IC50: 73000 nM
HePTP
  inhibition pattern: mixed inhibition pattern
[1]; 20 min, 3 mg/kg
  serum concentration (peak): 1240 ± 170 nM and 1240 nM
[1]; 2 h
  serum concentration: 18 ± 10 nM
